One assay concerns HepG2. The experiment in a line: Cytoprotection against 8 mM acetaminophen-induced human HepG2 cells assessed as cell viability at 10 uM after 24 hrs by MTT assay (reference value: 0 +/- 2%). The assay is classed as functional. The note with it: in the assay text read “after 48 hrs” for “after 24 hrs”. The essentials:
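HepG2 cells seeded at 1.5 × 10^4 cells/well in DMEM and grown 24 h at 37 °C, 5% CO2. Compound (10 μM) then added together with 8 mM acetaminophen; bicyclol 10 μM plus 8 mM acetaminophen served as reference. Cultured 48 h, then 0.5 mg/mL MTT for 4 h, formazan OD read at 570 nm. Mean ± SD of four independent experiments; Student's t-test.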

For the next assay, the system named is Bel-7402. Description: Cytotoxicity against human Bel7402 cells assessed as growth inhibition at 10 uM after 72 hrs by coulter counting method. The format is functional, cell-based.
A further assay deals with HCT-8. Description: Cytotoxicity against human HCT8 cells assessed as growth inhibition at 10 uM after 72 hrs by coulter counting method. The assay is classed as functional, cell-based.
The next assay concerns the target Histone deacetylase 1 (Homo sapiens, UniProt Q13547). The experiment in a line: Inhibition of HDAC1 (unknown origin) using H3(1 to 21)K9 after 60 mins by fluorescence assay.
The test system of the next assay is Peritoneal macrophage. The experiment in a line: Inhibition of LPS-induced TNFalpha secretion in C57BL6J mouse peritoneal macrophages at 10 uM after 24 hrs. The assay is classed as functional, cell-based.
Another assay relates to A2780. The experiment in a line: Cytotoxicity against human A2780 cells assessed as growth inhibition at 10 uM after 72 hrs by coulter counting method. The assay is classed as functional, cell-based.
In another assay the test system is A549. Description: Cytotoxicity against human A549 cells assessed as growth inhibition at 10 uM after 72 hrs by coulter counting method. The format is functional, cell-based.
A further assay relates to BGC-823. The experiment in a line: Cytotoxicity against human BGC823 cells assessed as growth inhibition at 10 uM after 72 hrs by coulter counting method. The assay is classed as functional, cell-based.

Activity calls are given as the source filed them. No cut-off for these calls is given here.

Sequence of Histone deacetylase 1 (Q13547 whole entry): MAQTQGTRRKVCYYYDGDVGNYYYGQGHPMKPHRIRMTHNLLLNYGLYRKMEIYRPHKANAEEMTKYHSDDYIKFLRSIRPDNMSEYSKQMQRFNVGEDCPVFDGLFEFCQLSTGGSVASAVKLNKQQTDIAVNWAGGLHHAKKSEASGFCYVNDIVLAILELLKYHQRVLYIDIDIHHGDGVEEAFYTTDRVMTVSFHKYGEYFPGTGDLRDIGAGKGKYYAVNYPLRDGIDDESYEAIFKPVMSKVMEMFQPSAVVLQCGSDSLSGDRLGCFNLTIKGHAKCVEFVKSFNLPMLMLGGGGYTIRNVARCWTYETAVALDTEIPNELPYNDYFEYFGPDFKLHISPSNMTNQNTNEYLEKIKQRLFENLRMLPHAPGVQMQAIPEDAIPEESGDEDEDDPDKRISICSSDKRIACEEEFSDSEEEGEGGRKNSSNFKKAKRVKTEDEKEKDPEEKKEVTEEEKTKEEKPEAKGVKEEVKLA

Take `COc1cc([C@H]2Oc3c(OC)cc(/C=C/CO[C@@H]4O[C@H](CO)[C@@H](O)[C@H](O)[C@H]4O)cc3[C@@H]2CO)cc(OC)c1O[C@@H]1O[C@H](CO)[C@@H](O)[C@H](O)[C@H]1O`: the Activity in the assay with HepG2 was 30.5%.

Regarding `COC(=O)c1cc(OC)c2c(c1-c1c(CO)cc(OC)c3c1OCO3)OCO2` [BICYCLOL], in the assay on HepG2, the Activity was determined as 34.8%.

On to `COc1cc([C@H]2Oc3c(OC)cc(CCCO)cc3[C@@H]2CO)cc(OC)c1O[C@@H]1O[C@H](CO)[C@@H](O)[C@H](O)[C@H]1O`, for which the Activity in the assay with HepG2 was 31.2%.

For the molecule `CCC(=O)c1cc(OC)c(O[C@@H]2O[C@H](CO[C@@H]3O[C@@H](C)[C@H](O)[C@@H](O)[C@H]3O)[C@@H](O)[C@H](O)[C@H]2O)c(OC)c1`, in the assay on HepG2, the Activity was found to be 37.6%.

With `COc1cc([C@H]2Oc3c(OC)cc(/C=C/CO[C@@H]4O[C@H](CO)[C@@H](O)[C@H](O)[C@H]4O)cc3[C@@H]2CO)ccc1O[C@@H]1O[C@H](CO)[C@@H](O)[C@H](O)[C@H]1O`, the Activity in the assay with HepG2 turned out to be 46%.

Consider `O=C(O)/C=C\c1cc2ccoc2cc1O[C@@H]1O[C@H](CO)[C@@H](O)[C@H](O)[C@H]1O`, for which the “growth inhibition (GI)” value in the assay on Bel-7402, in the assay with HCT-8, with A2780, in the assay with A549 and with BGC-823 was “inactive” throughout. Also, on Histone deacetylase 1, 4.6 µM corresponded to half-maximal inhibition (IC50). For the same molecule, the inhibition entry with Peritoneal macrophage was “inactive”.

On to `COc1cc([C@@H](O)[C@H](CO)Oc2c(OC)cc(CCC(C)O)cc2OC)cc(OC)c1O[C@@H]1O[C@H](CO)[C@@H](O)[C@H](O)[C@H]1O` (some centres not stated), for which, in the assay with HepG2, the Activity was found to be 38.9%.

On to `COc1cc([C@H]2Oc3c(OC)cc(CCCO)cc3[C@@H]2CO)ccc1O[C@@H]1O[C@H](CO)[C@@H](O)[C@H](O)[C@H]1O`, for which the “growth inhibition (GI)” value with Bel-7402, in the assay with HCT-8, in the assay on A2780, in the assay on A549 and in the assay on BGC-823 was “inactive” each time. The Activity in the assay with HepG2 is 38.4%. Besides, it took 3.6 µM to reach half-maximal inhibition against Histone deacetylase 1 (IC50). Further, the inhibition result in the assay with Peritoneal macrophage was “inactive”.

With `COc1cc([C@H]2Oc3c(OC)cc(CCCO)cc3[C@@H]2CO[C@@H]2O[C@H](CO[C@@H]3O[C@@H](C)[C@H](O)[C@@H](O)[C@H]3O)[C@@H](O)[C@H](O)[C@H]2O)ccc1O`, the Activity in the assay on HepG2 turned out to be 37.4%.

(Values after ChEMBL document CHEMBL4190195, “Bioactive Glycosides from the Twigs of Litsea cubeba” (J Nat Prod, 2017).)
